What was measured:
[1] = Inhibition of […] protease 3C using DabcylKEALFQ-GPPQF-E(Edans)-NH2 as substrate incubated for 10 mins by fluorospectrometry; set-up: species or system Coxsackievirus
Procedure, shortened: (§1)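 FRET cleavage assay in 20 mM Tris-HCl, 100 mM NaCl, 1 mM EDTA, 1 mM DTT, pH 7.3. Final enzyme 2 μM for CVB3 3Cpro or 3 μM for EV-A71 3Cpro, preincubated with inhibitor (0–100 μM) for 10 min at 37 °C. Reaction started with 20 μM final Dabcyl-KEALFQ↓GPPQF-E(Edans)-NH₂. Edans dequenching read at ex 360/em 460 nm. Triplicate, mean ± SD.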

Enterovirus A71 [2] = experiment: Antiviral activity against Enterovirus A71 infected in HuH7 cells expressing T7 RNA polymerase assessed as reduction in viral RNA replication incubated for 24 hrs by luciferase reporter gene assay; format: functional, organism-based; settings: Enterovirus A, Huh-7, 24 h
Procedure, shortened: (§2)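 Huh-T7 cells (DMEM, 2 mM glutamine, penicillin/streptomycin, 10% FCS growth or 2% maintenance, G-418 400 μg·mL⁻¹) transfected with enteroviral replicon. Compound added in growth medium at 40 μM for screening or 0, 1.25, 2.5, 5, 10, 20, 40 μM for EC50. After 24 h, cells lysed and luciferase activity read. Triplicate or quadruplicate, mean ± SD.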

Enterovirus A71 [3] = experiment: Antiviral activity against Enterovirus A71 infected in RD cells assessed as reduction in virus-induced cytopathic effect incubated for 3 days by MTS assay; format: functional, organism-based; settings: Enterovirus A, 72 h
Procedure, shortened: (§3)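 CPE reduction assay. RD (EV-A71) or HeLa Rh (EV-D68, HRV) cells seeded 24 h earlier in medium with 2% FCS; HRV2/HRV14 medium contained 30 mM MgCl₂. Serial compound dilutions added with virus. At 3 days post infection, 5% MTS added for 1 h at 37 °C and OD498 read. EC50 taken as 50% protection versus controls by logarithmic interpolation; morphology also checked microscopically.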

SARS-CoV [4] = experiment: Antiviral activity against SARS coronavirus infected in Vero E6 cells assessed as reduction in virus-induced cytopathic effect incubated for 2 days by non-radioactive cell proliferation assay; format: functional, organism-based; settings: Severe acute respiratory syndrome-related coronavirus, Vero C1008, 48 h
[5] = tested on: Middle East respiratory syndrome-related coronavirus; experiment: Antiviral activity against Middle East respiratory syndrome coronavirus infected in HuH7 cells expressing T7 RNA polymerase assessed as reduction in virus-induced cytopathic effect incubated for 2 days by non-radioactive cell proliferation assay; format: functional, organism-based; settings: Huh-7, 48 h
[6] = Antiviral activity against […] infected in HuH7 cells expressing T7 RNA polymerase assessed as reduction in virus-induced cytopathic effect incubated for 2 days by non-radioactive cell proliferation assay; format: functional, organism-based; settings: B3, Huh-7, 48 h
[7] = tested on: Middle East respiratory syndrome-related coronavirus; experiment: Antiviral activity against Middle East respiratory syndrome coronavirus infected in Vero cells assessed as reduction in virus-induced cytopathic effect incubated for 3 days by non-radioactive cell proliferation assay; format: functional, organism-based; settings: 72 h
[8] = Inhibition of Enterovirus A71 protease 3C using DabcylKEALFQ-GPPQF-E(Edans)-NH2 as substrate incubated for 10 mins by fluorospectrometry; procedure, shortened: as §1
[9] = Therapeutic index, ratio of CC50 for human HeLa Rh cells to EC50 for Human rhinovirus 14 infected in human HeLa Rh cells; format: toxicity, cell-based; settings: read-out: Ratio CC50/EC50
rhinovirus B14 = experiment: Antiviral activity against Human rhinovirus 14 infected in HeLa Rh cells assessed as reduction in virus-induced cytopathic effect incubated for 3 days by MTS assay; format: functional, organism-based; settings: Rhinovirus B, 72 h; procedure, shortened: as §3
[10] = Cytotoxicity against human HuH7 cells expressing T7 RNA polymerase assessed as reduction in cell viability incubated for 2 days by non-radioactive cell proliferation assay; format: cell-based, Huh-7
[11] = Inhibition of SARS coronavirus M protease using Dabcyl-KTSAVLQ-SGFRKM-E(Edans)-NH2 as substrate incubated for 10 mins by fluorospectrometry; set-up: species or system Severe acute respiratory syndrome-related coronavirus
Procedure, shortened: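 FRET cleavage assay with 0.5 µM recombinant SARS-CoV Mpro (authentic termini) in 20 mM Tris-HCl, 100 mM NaCl, 1 mM EDTA, 1 mM DTT, pH 7.3. Enzyme was preincubated with inhibitor (0–100 µM) for 10 min at 37 °C, then 20 µM final substrate was added. Fluorescence was read at ex 360/em 460 nm. Triplicate, mean ± SD; IC50 from curve fitting.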

[12] = Inhibition of human coronavirus NL63 M protease using Dabcyl-KTSAVLQ-SGFRKM-E(Edans)-NH2 as substrate incubated for 10 mins by fluorospectrometry
Procedure, shortened: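 0.5 μM final HCoV-NL63 Mpro preincubated 10 min at 37 °C with inhibitor (0–100 μM) in pH 7.3 Tris buffer (100 mM NaCl, 1 mM EDTA, 1 mM DTT). Cleavage of 20 μM Dabcyl-KTSAVLQ↓SGFRKM-E(Edans)-NH₂ followed by fluorescence at 460 nm with 360 nm excitation. IC50 from triplicate measurements, mean ± SD.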

rhinovirus A2 = experiment: Antiviral activity against Human rhinovirus 2 infected in HeLa Rh cells assessed as reduction in virus-induced cytopathic effect incubated for 3 days by MTS assay; format: functional, organism-based; settings: Rhinovirus A, 72 h; procedure, shortened: as §3
[13] = Cytotoxicity against human RD cells assessed as reduction in cell viability incubated for 3 days by MTS assay; format: cell-based
[14] = Cytotoxicity against human HeLa Rh cells assessed as reduction in cell viability incubated for 3 days by MTS assay; format: cell-based
SARS-CoV [15] = experiment: Antiviral activity against SARS coronavirus infected in HuH7 cells expressing T7 RNA polymerase assessed as reduction in viral RNA replication incubated for 24 hrs by luciferase reporter gene assay; format: functional, organism-based; settings: Severe acute respiratory syndrome-related coronavirus, Huh-7, 24 h
Procedure, shortened: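 SARS-CoV replicon (DNA-launched, Renilla luciferase reporter) was transfected into Huh-T7 cells at 80–90% confluency. Compound at 0, 1.25, 2.5, 5, 10, 20 or 40 µM in growth medium was added after transfection. At 24 h, cells were lysed and luciferase activity measured. Runs were in triplicate or quadruplicate, reported as mean ± SD.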

[16] = Therapeutic index, ratio of CC50 for human HeLa Rh cells to EC50 for Enterovirus D68 infected in human HeLa Rh cells; format: toxicity, cell-based; settings: read-out: Ratio CC50/EC50
[17] = Therapeutic index, ratio of CC50 for human HeLa Rh cells to EC50 for Human rhinovirus 2 infected in human HeLa Rh cells; format: toxicity, cell-based; settings: read-out: Ratio CC50/EC50
[18] = Antiviral activity against […] infected in HuH7 cells expressing T7 RNA polymerase assessed as reduction in viral RNA replication incubated for 24 hrs by luciferase reporter gene assay; format: functional, organism-based; settings: B3, Huh-7, 24 h; procedure, shortened: as §2
Human coronavirus 229E = experiment: Antiviral activity against Human coronavirus 229E infected in HuH7 cells expressing T7 RNA polymerase assessed as reduction in virus-induced cytopathic effect incubated for 48 hrs by Alamar blue based assay; format: functional, organism-based; settings: Huh-7, 48 h
enterovirus D68 = experiment: Antiviral activity against Enterovirus D68 infected in HeLa Rh cells assessed as reduction in virus-induced cytopathic effect incubated for 3 days by MTS assay; format: functional, organism-based; settings: Enterovirus D, 72 h; procedure, shortened: as §3

SMILES	IC50 [1] [µM]	EC50 (Enterovirus A71 [2]) [µM]	EC50 (Enterovirus A71 [3]) [µM]	EC50 (SARS-CoV [4]) [µM]	EC50 [5] [µM]	EC50 [6] [µM]	EC50 [7] [µM]	IC50 [8] [µM]	EC50 (rhinovirus B14) [µM]	CC50 at 48 h [10] [µM]	IC50 [11] [µM]	IC50 [12] [µM]	EC50 (rhinovirus A2) [µM]	CC50 at 72 h [13] [µM]	CC50 at 72 h [14] [µM]	EC50 (SARS-CoV [15]) [µM]	EC50 [18] [µM]	EC50 (Human coronavirus 229E) [µM]	other results
O=C(/C=C/c1ccccc1)N[C@@H](CC1CCC1)C(=O)N[C@@H](C[C@@H]1CCNC1=O)C(=O)C(=O)NCc1ccccc1	4.78	20	41	7	0.02	10.4	9.8	10.8	4.2	124	1.44	3.43	3.7	100	65	6.7	4.3	–	selectivity ratio [9]: > 15; selectivity ratio [16]: > 15; selectivity ratio [17]: > 15
O=C(/C=C/c1ccccc1)N[C@@H](CC1CCCC1)C(=O)N[C@@H](C[C@@H]1CCNC1=O)C(=O)C(=O)NCc1ccccc1	1.93	8.9	4.2	4.9	0.007	8.1	11.1	4.73	0.42	47.5	1.27	5.41	0.51	30.8	33.2	3.6	5.1	2.5	–
O=C(/C=C/c1ccccc1)N[C@@H](CC1CC1)C(=O)N[C@@H](C[C@@H]1CCNC1=O)C(=O)C(=O)NCc1ccccc1	4.25	> 20	46	18.4	0.08	10.4	10.9	18.5	5.5	> 189	0.24	1.37	3.8	106	103	1.9	18	1.3	–
CCCC[C@H](NC(=O)/C=C/c1ccccc1)C(=O)N[C@@H](C[C@@H]1CCNC1=O)C(=O)C(=O)NCc1ccccc1	5.2	> 20	–	–	–	–	–	3.24	–	–	8.5	> 50	–	–	–	–	–	–	–
O=C(/C=C/c1ccccc1)N[C@@H](CC1CCCCC1)C(=O)N[C@@H](C[C@@H]1CCNC1=O)C(=O)C(=O)NCc1ccccc1	0.95	6.95	3.7	2.1	0.0004	2.77	5	1.69	0.7	43	0.71	12.3	0.64	17.3	10.9	1.4	2.35	1.8	EC50 (enterovirus D68): 0.48 µM; selectivity ratio [9]: > 15; selectivity ratio [16]: > 15; selectivity ratio [17]: > 15
C#CC[C@H](NC(=O)/C=C/c1ccccc1)C(=O)N[C@@H](C[C@@H]1CCNC1=O)C(=O)C(=O)NCc1ccccc1	8.93	–	–	–	–	–	–	8.5	–	–	10.7	17.4	–	–	–	> 20	–	–	–
O=C(/C=C/c1ccccc1)N[C@@H](Cc1ccc(F)cc1)C(=O)N[C@@H](C[C@@H]1CCNC1=O)C(=O)C(=O)NCc1ccccc1	8.69	> 20	–	–	–	–	–	2.32	–	–	–	> 50	–	–	–	–	–	–	–
O=C(/C=C/c1ccccc1)N[C@H](C(=O)N[C@@H](C[C@@H]1CCNC1=O)C(=O)C(=O)NCc1ccccc1)C1CC1	15.4	–	–	–	–	–	–	> 30	–	–	6.27	11.5	–	–	–	–	–	–	–
CC(C)C[C@H](NC(=O)/C=C/c1ccccc1)C(=O)N[C@@H](C[C@@H]1CCNC1=O)C(=O)C(=O)NCc1ccccc1	3.82	> 10	72	14.2	0.0046	24	9.2	13.8	13.4	> 188	0.33	1.08	8.9	115	103	7.2	> 10	0.6	EC50 (enterovirus D68): 4.44 µM
CC(C)(C)OC(=O)N[C@@H](C[C@@H]1CCNC1=O)C(=O)C(=O)NCc1ccccc1	> 50	> 10	–	–	–	–	–	> 50	–	–	–	> 50	–	–	–	> 40	> 10	–	–
